Experimental data from ChEMBL document CHEMBL3046448, “Design and syntheses of novel phthalazin-1(2H)-one derivatives as acetohydroxyacid synthase inhibitors” (J Agric Food Chem, 2006).

How the values were obtained:
Digitaria sanguinalis [1] = test: Herbicidal activity against Digitaria sanguinalis (hairy crabgrass) assessed as growth inhibition at 150 g ai/ha applied as post-emergence treatment under green house conditions measured 15 days post compound treatment; type: functional; conditions: 360 h, read-out: GI
Outline: (§1)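 Monocot weeds grown in pots in a greenhouse and sprayed post-emergence at the one-leaf stage. Clay soil: pH 6.5, 1.6% organic matter, 37.3% clay, CEC 12.1 cmol/kg. Formulation: 100 g/L emulsified concentrate (DMF, TW-80) diluted with water to 150 g ai/ha. Untreated and DMF controls included. Growth inhibition scored visually after 15 days: ++ >80%, + 50-80%, − <50%.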

Amaranthus retroflexus [2] = test: Herbicidal activity against Amaranthus retroflexus assessed as growth inhibition at 150 g ai/ha applied as post-emergence treatment under green house conditions measured 15 days post compound treatment; type: functional; conditions: 360 h, read-out: GI
Outline: (§2)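 Post-emergence spray on pot-grown dicot weeds at the two-leaf stage in a greenhouse. Clay soil: pH 6.5, 1.6% organic matter, 37.3% clay, CEC 12.1 cmol/kg. Formulation: 100 g/L DMF/TW-80 emulsified concentrate, water-diluted to 150 g ai/ha. Untreated and DMF solvent controls. Visual inhibition rating at 15 days: ++ >80%, + 50-80%, − <50%.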

Setaria viridis [3] = test: Herbicidal activity against Setaria viridis (green foxtail) assessed as growth inhibition at 150 g ai/ha applied as post-emergence treatment under green house conditions measured 15 days post compound treatment; type: functional; conditions: 360 h, read-out: GI; outline: as §1
Brassica juncea [4] = test: Herbicidal activity against Brassica juncea assessed as growth inhibition at 150 g ai/ha applied as post-emergence treatment under green house conditions measured 15 days post compound treatment; type: functional; conditions: 360 h, read-out: GI; outline: as §2
[5] = target: T1, Acetolactate synthase, chloroplastic (Arabidopsis thaliana, UniProt P17597); test: Inhibition of wild type Arabidopsis thaliana acetohydroxyacid synthase
T1 sequence (P17597 whole entry): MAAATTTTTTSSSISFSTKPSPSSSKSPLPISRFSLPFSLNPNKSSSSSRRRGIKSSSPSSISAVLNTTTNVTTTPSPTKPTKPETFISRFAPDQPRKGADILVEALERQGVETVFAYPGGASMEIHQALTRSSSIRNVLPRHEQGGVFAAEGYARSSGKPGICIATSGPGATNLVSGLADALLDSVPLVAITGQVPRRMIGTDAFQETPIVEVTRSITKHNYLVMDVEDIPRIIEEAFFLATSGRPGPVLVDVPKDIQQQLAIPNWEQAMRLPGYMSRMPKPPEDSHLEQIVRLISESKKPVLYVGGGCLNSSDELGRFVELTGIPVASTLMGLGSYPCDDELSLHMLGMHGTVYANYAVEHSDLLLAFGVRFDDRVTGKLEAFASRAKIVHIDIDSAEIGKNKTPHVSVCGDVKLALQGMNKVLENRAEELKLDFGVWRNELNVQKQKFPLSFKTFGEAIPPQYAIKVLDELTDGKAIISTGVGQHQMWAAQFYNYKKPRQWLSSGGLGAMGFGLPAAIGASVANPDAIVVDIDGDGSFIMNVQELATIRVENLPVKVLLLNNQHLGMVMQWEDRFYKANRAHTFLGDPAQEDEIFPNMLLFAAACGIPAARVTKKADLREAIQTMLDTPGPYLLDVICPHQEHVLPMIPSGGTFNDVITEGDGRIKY

Digitaria sanguinalis [6] = test: Herbicidal activity against Digitaria sanguinalis (hairy crabgrass) assessed as growth inhibition at 150 g ai/ha applied as pre-emergence treatment 24 hr after weeds seeds sowing under green house conditions measured 15 days post compound treatment; type: functional; conditions: read-out: GI
Outline: (§3)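 Pre-emergence spray applied 24 h after sowing weeds in pots in a greenhouse. Clay soil: pH 6.5, 1.6% organic matter, 37.3% clay, CEC 12.1 cmol/kg. Formulation: 100 g/L emulsified concentrate (DMF solvent, TW-80 emulsifier) diluted with water to 150 g ai/ha. Untreated and DMF-treated controls. Growth inhibition judged visually at 15 days: ++ >80%, + 50-80%, − <50%.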

Brassica juncea [7] = test: Herbicidal activity against Brassica juncea assessed as growth inhibition at 150 g ai/ha applied as pre-emergence treatment 24 hr after weeds seeds sowing under green house conditions measured 15 days post compound treatment; type: functional; conditions: read-out: GI; outline: as §3
Setaria viridis [8] = test: Herbicidal activity against Setaria viridis (green foxtail) assessed as growth inhibition at 150 g ai/ha applied as pre-emergence treatment 24 hr after weeds seeds sowing under green house conditions measured 15 days post compound treatment; type: functional; conditions: read-out: GI; outline: as §3
Chenopodium album [9] = test: Herbicidal activity against Chenopodium album assessed as growth inhibition at 150 g ai/ha applied as pre-emergence treatment 24 hr after weeds seeds sowing under green house conditions measured 15 days post compound treatment; type: functional; conditions: read-out: GI; outline: as §3
Chenopodium album [10] = test: Herbicidal activity against Chenopodium album assessed as growth inhibition at 150 g ai/ha applied as post-emergence treatment under green house conditions measured 15 days post compound treatment; type: functional; conditions: 360 h, read-out: GI; outline: as §2
Amaranthus retroflexus [11] = test: Herbicidal activity against Amaranthus retroflexus assessed as growth inhibition at 150 g ai/ha applied as pre-emergence treatment 24 hr after weeds seeds sowing under green house conditions measured 15 days post compound treatment; type: functional; conditions: read-out: GI; outline: as §3
Echinochloa crus-galli [12] = test: Herbicidal activity against Echinochloa crus-galli (barnyard grass) assessed as growth inhibition at 150 g ai/ha applied as post-emergence treatment under green house conditions measured 15 days post compound treatment; type: functional; conditions: 360 h, read-out: GI; outline: as §1
Echinochloa crus-galli [13] = test: Herbicidal activity against Echinochloa crus-galli (barnyard grass) assessed as growth inhibition at 150 g ai/ha applied as pre-emergence treatment 24 hr after weeds seeds sowing under green house conditions measured 15 days post compound treatment; type: functional; conditions: read-out: GI; outline: as §3

Ki [5]	SMILES	inhibition of growth at 150 g/ha (Digitaria sanguinalis [1])	inhibition of growth at 150 g/ha (Amaranthus retroflexus [2])	inhibition of growth at 150 g/ha (Setaria viridis [3])	inhibition of growth at 150 g/ha (Brassica juncea [4])	inhibition of growth at 150 g/ha (Digitaria sanguinalis [6])	inhibition of growth at 150 g/ha (Brassica juncea [7])	inhibition of growth at 150 g/ha (Setaria viridis [8])	inhibition of growth at 150 g/ha (Chenopodium album [9])	inhibition of growth at 150 g/ha (Chenopodium album [10])	inhibition of growth at 150 g/ha (Amaranthus retroflexus [11])	inhibition of growth at 150 g/ha (Echinochloa crus-galli [12])	inhibition of growth at 150 g/ha (Echinochloa crus-galli [13])
759 µM	COc1cc(OC)nc(Oc2cccc3c(C)nn(Cc4cccc(Br)c4)c(=O)c23)n1	50%	> 80%	50%	50%	< 50%	< 50%	< 50%	< 50%	< 50%	< 50%	50%	< 50%
1400 µM	COc1cc(OC)nc(Oc2cccc3c(C)nn(Cc4cccc(F)c4)c(=O)c23)n1	< 50%	< 50%	< 50%	< 50%	< 50%	< 50%	< 50%	< 50%	< 50%	< 50%	< 50%	< 50%
203 µM	COc1cc(OC)nc(Oc2cccc3c(C)nn(Cc4ccc(Cl)cc4)c(=O)c23)n1	< 50%	< 50%	< 50%	< 50%	< 50%	< 50%	< 50%	< 50%	< 50%	< 50%	< 50%	< 50%
362 µM	COc1cc(OC)nc(Oc2cccc3c(C)nn(Cc4ccccc4Br)c(=O)c23)n1	< 50%	< 50%	< 50%	< 50%	< 50%	< 50%	< 50%	< 50%	< 50%	< 50%	< 50%	< 50%
634 µM	COc1cc(OC)nc(Oc2cccc3c(C)nn(Cc4c(F)cccc4F)c(=O)c23)n1	< 50%	< 50%	< 50%	< 50%	< 50%	< 50%	< 50%	< 50%	< 50%	< 50%	< 50%	< 50%
262 µM	COc1cc(OC)nc(Oc2cccc3c(C)nn(Cc4ccccc4C)c(=O)c23)n1	< 50%	> 80%	50%	50%	< 50%	< 50%	< 50%	< 50%	50%	< 50%	< 50%	< 50%

The next lines start with the molecule.

SMILES	Ki [5]	inhibition of growth at 150 g/ha (Digitaria sanguinalis [1])	inhibition of growth at 150 g/ha (Amaranthus retroflexus [2])	inhibition of growth at 150 g/ha (Setaria viridis [3])	inhibition of growth at 150 g/ha (Brassica juncea [4])	inhibition of growth at 150 g/ha (Digitaria sanguinalis [6])	inhibition of growth at 150 g/ha (Brassica juncea [7])	inhibition of growth at 150 g/ha (Setaria viridis [8])	inhibition of growth at 150 g/ha (Chenopodium album [9])	inhibition of growth at 150 g/ha (Chenopodium album [10])	inhibition of growth at 150 g/ha (Amaranthus retroflexus [11])	inhibition of growth at 150 g/ha (Echinochloa crus-galli [12])	inhibition of growth at 150 g/ha (Echinochloa crus-galli [13])
COc1cc(OC)nc(Oc2cccc3c(C)nn(Cc4ccc(Br)cc4F)c(=O)c23)n1	420 µM	< 50%	< 50%	< 50%	< 50%	< 50%	< 50%	< 50%	< 50%	< 50%	< 50%	< 50%	< 50%
CCc1ccc(C(=O)n2nc(C)c3cccc(Oc4nc(OC)cc(OC)n4)c3c2=O)cc1	710 µM	< 50%	> 80%	50%	50%	< 50%	< 50%	< 50%	< 50%	50%	< 50%	50%	< 50%
CCOC(=O)Cn1nc(C)c2cccc(Oc3nc(OC)cc(OC)n3)c2c1=O	557 µM	50%	> 80%	> 80%	< 50%	< 50%	< 50%	< 50%	< 50%	50%	< 50%	> 80%	< 50%
COc1cc(OC)nc(Oc2cccc3c(C)n[nH]c(=O)c23)n1	789 µM	> 80%	> 80%	> 80%	< 50%	< 50%	< 50%	< 50%	< 50%	50%	< 50%	> 80%	< 50%
C=CCn1nc(C)c2cccc(Oc3nc(OC)cc(OC)n3)c2c1=O	5250 µM	50%	> 80%	> 80%	< 50%	< 50%	< 50%	< 50%	< 50%	50%	< 50%	> 80%	< 50%
